Measured values published in ChEMBL document CHEMBL3875205, “Macrocyclic MEK1/2 inhibitor with efficacy in a mouse model of cardiomyopathy caused by lamin A/C gene mutation” (Bioorg Med Chem, 2017).

How the values were obtained:
[1] = Effect on body mass in LmnaH222P/H222P mouse model of cardiomyopathy at 3 mg/kg/day, po administered 6 days per week via gavage starting from 14 weeks of age up to 20 weeks of age (reference value: 23.19 +/- 0.43); assay type: ADME, organism-based, Heart; conditions: in vivo
[2] = Effect on body mass in LmnaH222P/H222P mouse model of cardiomyopathy at 6 mg/kg/day, po administered 6 days per week via gavage starting from 14 weeks of age up to 20 weeks of age (reference value: 23.19 +/- 0.43); assay type: ADME, organism-based, Heart; conditions: in vivo
Mus musculus [3] = test: Toxicity in LmnaH222P/H222P mouse model of cardiomyopathy assessed as serum alkaline phosphatase activity at 3 mg/kg/day, po administered 6 days per week via gavage starting from 14 weeks of age up to 20 weeks of age (reference value: 91.5 +/- 6.99 U/L); assay type: organism-based, Heart; conditions: in vivo
Mus musculus [4] = test: Toxicity in LmnaH222P/H222P mouse model of cardiomyopathy assessed as serum alkaline phosphatase activity at 6 mg/kg/day, po administered 6 days per week via gavage starting from 14 weeks of age up to 20 weeks of age (reference value: 91.5 +/- 6.99 U/L); assay type: organism-based, Heart; conditions: in vivo
Mus musculus [5] = test: Toxicity in LmnaH222P/H222P mouse model of cardiomyopathy assessed as serum alanine aminotransferase activity at 3 mg/kg/day, po administered 6 days per week via gavage starting from 14 weeks of age up to 20 weeks of age (reference value: 56 +/- 10.55 U/L); assay type: organism-based, Heart; conditions: in vivo
Mus musculus [6] = test: Toxicity in LmnaH222P/H222P mouse model of cardiomyopathy assessed as serum alanine aminotransferase activity at 6 mg/kg/day, po administered 6 days per week via gavage starting from 14 weeks of age up to 20 weeks of age (reference value: 56 +/- 10.55 U/L); assay type: organism-based, Heart; conditions: in vivo
Mus musculus [7] = test: Toxicity in LmnaH222P/H222P mouse model of cardiomyopathy assessed as total bilirubin content in serum at 3 mg/kg/day, po administered 6 days per week via gavage starting from 14 weeks of age up to 20 weeks of age (reference value: 0.36 +/- 0.02 mg/L); assay type: organism-based, Heart; conditions: in vivo
Mus musculus [8] = test: Toxicity in LmnaH222P/H222P mouse model of cardiomyopathy assessed as total bilirubin content in serum at 6 mg/kg/day, po administered 6 days per week via gavage starting from 14 weeks of age up to 20 weeks of age (reference value: 0.36 +/- 0.02 mg/L); assay type: organism-based, Heart; conditions: in vivo
Mus musculus [9] = test: Toxicity in LmnaH222P/H222P mouse model of cardiomyopathy assessed as serum amylase activity at 3 mg/kg/day, po administered 6 days per week via gavage starting from 14 weeks of age up to 20 weeks of age (reference value: 1102 +/- 53.63 U/L); assay type: organism-based, Heart; conditions: in vivo
Mus musculus [10] = test: Toxicity in LmnaH222P/H222P mouse model of cardiomyopathy assessed as serum amylase activity at 6 mg/kg/day, po administered 6 days per week via gavage starting from 14 weeks of age up to 20 weeks of age (reference value: 1102 +/- 53.63 U/L); assay type: organism-based, Heart; conditions: in vivo
Mus musculus [11] = test: Toxicity in LmnaH222P/H222P mouse model of cardiomyopathy assessed as blood urea nitrogen level at 3 mg/kg/day, po administered 6 days per week via gavage starting from 14 weeks of age up to 20 weeks of age (reference value: 17.98 +/- 0.94 mg/dl); assay type: organism-based, Heart; conditions: in vivo
Mus musculus [12] = test: Toxicity in LmnaH222P/H222P mouse model of cardiomyopathy assessed as blood urea nitrogen level at 6 mg/kg/day, po administered 6 days per week via gavage starting from 14 weeks of age up to 20 weeks of age (reference value: 17.98 +/- 0.94 mg/dl); assay type: organism-based, Heart; conditions: in vivo
Mus musculus [13] = test: Toxicity in LmnaH222P/H222P mouse model of cardiomyopathy assessed as serum creatinine level at 3 mg/kg/day, po administered 6 days per week via gavage starting from 14 weeks of age up to 20 weeks of age (reference value: 0.45 +/- 0.01 mg/dl); assay type: organism-based, Heart; conditions: in vivo
Mus musculus [14] = test: Toxicity in LmnaH222P/H222P mouse model of cardiomyopathy assessed as serum creatinine level at 6 mg/kg/day, po administered 6 days per week via gavage starting from 14 weeks of age up to 20 weeks of age (reference value: 0.45 +/- 0.01 mg/dl); assay type: organism-based, Heart; conditions: in vivo
Mus musculus [15] = test: Toxicity in LmnaH222P/H222P mouse model of cardiomyopathy assessed as ratio of blood urea nitrogen to serum creatinine at 3 mg/kg/day, po administered 6 days per week via gavage starting from 14 weeks of age up to 20 weeks of age (reference value: 20.14 +/- 1.25); assay type: organism-based, Heart; conditions: in vivo
Mus musculus [16] = test: Toxicity in LmnaH222P/H222P mouse model of cardiomyopathy assessed as ratio of blood urea nitrogen to serum creatinine at 6 mg/kg/day, po administered 6 days per week via gavage starting from 14 weeks of age up to 20 weeks of age (reference value: 20.14 +/- 1.25); assay type: organism-based, Heart; conditions: in vivo
Mus musculus [17] = test: Hepatotoxicity in LmnaH222P/H222P mouse model of cardiomyopathy assessed as hepatocyte necrosis at 3 to 6 mg/kg/day, po administered 6 days per week via gavage starting from 14 weeks of age up to 20 weeks of age by hematoxylin and eosin staining based assay; assay type: toxicity, organism-based; conditions: hepatocytes
Summary of the method: (§1)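 Liver, kidney and spleen from male Lmna H222P/H222P mice given vehicle or 3 or 6 mg/kg/day by gavage 6 days/week from 14 to 20 weeks. Tissues were fixed in 4% formaldehyde for 48 h, paraffin-embedded, sectioned at 5 μm and stained with hematoxylin and eosin. Findings were recorded for each individual sample.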

Mus musculus [18] = test: Hepatotoxicity in LmnaH222P/H222P mouse model of cardiomyopathy assessed as inflammation at 3 to 6 mg/kg/day, po administered 6 days per week via gavage starting from 14 weeks of age up to 20 weeks of age by hematoxylin and eosin staining based assay; assay type: toxicity, organism-based; conditions: in vivo; summary of the method: as §1
Mus musculus [19] = test: Hepatotoxicity in LmnaH222P/H222P mouse model of cardiomyopathy assessed as cholestasis at 3 to 6 mg/kg/day, po administered 6 days per week via gavage starting from 14 weeks of age up to 20 weeks of age by hematoxylin and eosin staining based assay; assay type: toxicity, organism-based; conditions: in vivo; summary of the method: as §1
Mus musculus [20] = test: Nephrotoxicity in LmnaH222P/H222P mouse model of cardiomyopathy assessed as glomeruli abnormalities at 3 to 6 mg/kg/day, po administered 6 days per week via gavage starting from 14 weeks of age up to 20 weeks of age by hematoxylin and eosin staining based assay; assay type: toxicity, organism-based; conditions: in vivo; summary of the method: as §1
Mus musculus [21] = test: Nephrotoxicity in LmnaH222P/H222P mouse model of cardiomyopathy assessed as interstitial nephritis at 3 to 6 mg/kg/day, po administered 6 days per week via gavage starting from 14 weeks of age up to 20 weeks of age by hematoxylin and eosin staining based assay; assay type: toxicity, organism-based; conditions: in vivo; summary of the method: as §1
Mus musculus [22] = test: Toxicity in LmnaH222P/H222P mouse model of cardiomyopathy assessed as appearance of hemosiderin-laden macrophages in spleen at 3 to 6 mg/kg/day, po administered 6 days per week via gavage starting from 14 weeks of age up to 20 weeks of age by hematoxylin and eosin staining based assay; assay type: organism-based; conditions: in vivo; summary of the method: as §1
Mus musculus [23] = test: Protective activity in LmnaH222P/H222P mouse model of cardiomyopathy assessed as mean survival days at 3 mg/kg, po administered 6 days per week via gavage starting from 10 weeks of age continued up to mouse death (reference value: 202 day); assay type: functional, Heart
Mus musculus [24] = test: Protective activity in LmnaH222P/H222P mouse model of cardiomyopathy assessed as mean survival days at 6 mg/kg, po administered 6 days per week via gavage starting from 10 weeks of age continued up to mouse death (reference value: 202 day); assay type: functional, Heart
[25] = molecular target: Dual specificity mitogen-activated protein kinase kinase; MEK1/2 (Homo sapiens, UniProt P36507+Q02750); test: Inhibition of MEK1/2 in human HT-29 cells assessed as reduction in cell proliferation after 72 hrs by CellTiter-Glo assay; assay type: cell-based
Summary of the method: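 HT-29 cells were plated at 2,000/well in DMEM or RPMI with 10% FBS and left overnight at 37°C, 5% CO2. Medium was replaced with compound at 3-fold dilutions from 3.3 µM to 4.5 nM. After 72 h, viability was read by CellTiter-Glo luminescence and IC50 calculated.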

In the case of O=S1(=O)Nc2c(cc(F)c(F)c2Nc2ccc(I)cc2F)OCC(O)C(O)CC12CC2 (single isomer, unassigned; form 1), the Activity [1] is reported as 24.06, the Activity [2] is reported as 22.93 and the Activity (Mus musculus [3]) is reported as 104.5 U/L. It also gave an Activity (Mus musculus [4]) of 113 U/L, an Activity (Mus musculus [5]) of 69.6 U/L and an Activity (Mus musculus [6]) of 69.6 U/L. The Activity (Mus musculus [7]) was 0.32 mg/L, the Activity (Mus musculus [8]) was 0.37 mg/L and the Activity (Mus musculus [9]) was 1372 U/L. It also gave an Activity (Mus musculus [10]) of 1086 U/L, an Activity (Mus musculus [11]) of 18.04 mg/dL and an Activity (Mus musculus [12]) of 19.12 mg/dL. For the same compound, the Activity (Mus musculus [13]) was 0.46 mg/dL, the Activity (Mus musculus [14]) was 0.46 mg/dL and the Ratio (Mus musculus [15]) was 19.66. For the same compound, the Ratio (Mus musculus [16]) was 20.77, the Activity (Mus musculus [17]) was “Non-Toxic” and the Activity (Mus musculus [18]) was “Non-Toxic”. For the same compound, the Activity (Mus musculus [19]) was “Non-Toxic”, the Activity (Mus musculus [20]) was “Non-Toxic” and the Activity (Mus musculus [21]) was “Non-Toxic”. The Activity (Mus musculus [22]) was “Non-Toxic”, the MSD (Mus musculus [23]) was 225 days and the MSD (Mus musculus [24]) was 225 days. For the same compound, the IC50 [25] was 16 nM.
